One assay concerns Escherichia coli. The assay is described as follows: Antibacterial activity against Escherichia coli WF+. The class given is functional, organism-based.
Assay [1] relates to Staphylococcus aureus. The assay can be described thus: Antibacterial activity against Staphylococcus aureus Rosenbach 209 after 48 hrs by agar well diffusion method. The class given is functional. The method in brief: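 Agar-well diffusion on meat-peptone agar. Read-out was the diameter of the inhibition zone, with ≥15 mm taken as active. Pure solvent served as the control.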

For assay [2], the system named is Staphylococcus aureus. The assay is described as follows: Antibacterial activity against Staphylococcus aureus Rosenbach 209 after 24 hrs by serial dilution method. The class given is functional. The following applies: Rosenbach 209, 24 h. The method in brief:
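Serial dilution of each chalcone in meat-peptone broth in tubes. Each tube was inoculated with bacterial suspension at 10⁵ cells/ml and incubated at 37 °C for 24 h. MIC was the lowest dilution with no visible growth compared with inoculated drug-free broth.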

Converted amounts (≈) assume the structure as drawn. The source made the active and inactive calls. How the calls were made is not given here.

As for `COc1cc(C(=O)/C=C/c2ccc(NC(C)=O)cc2)cc(OC)c1OC`, the outcome in the assay with Escherichia coli was inactive. Besides, the “diameter of the inhibition zone (DIZ)” value in the assay on Staphylococcus aureus [1] turned out to be 0 mm. Also, the MIC with Staphylococcus aureus [2] turned out to be 500 µg/mL (≈ 1410 µM).

The values above are taken from ChEMBL document CHEMBL1137684, “Examination of growth inhibitory properties of synthetic chalcones for which antibacterial activity was predicted” (2009).
